Reference: ChEMBL document CHEMBL5058577, “EUbOPEN Chemogenomics Library 2 (Multiplex)” (2022)

Tested on: Fibroblast
Assay: Multiplex assay against human fibroblast
Type: toxicity, cell-based
Summary of the method: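 Hoechst33342, BioTracker Green Microtubule Cytoskeleton Dye, MitoTracker Red and Annexin V Alexa Fluor 680 were added to live cells at seeding, and imaging on a CQ1 microscope at 37°C and 5% CO2 followed compound addition. Gating by CellPathfinder machine learning separated cells into Hoechst high-intensity objects or normal cells, then normal cells into healthy, pyknosed or fragmented nuclei, then pyknosed cells into mitotic or apoptotic. Per cents of healthy-nucleus cells are reported for the tubulin, mitochondrial-mass and membrane-permeability phenotypes.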

[1] = 12 h, 1 µM, compound concentration 1 uM, replicate 1
[2] = 12 h, 1 µM, compound concentration 1 uM, replicate 2
[3] = 12 h, 10 µM, compound concentration 10 uM, replicate 1
[4] = 12 h, 10 µM, compound concentration 10 uM, replicate 2
[5] = 24 h, 1 µM, compound concentration 1 uM, replicate 1
[6] = 24 h, 1 µM, compound concentration 1 uM, replicate 2
[7] = 24 h, 10 µM, compound concentration 10 uM, replicate 1
[8] = 24 h, 10 µM, compound concentration 10 uM, replicate 2
[9] = 48 h, 1 µM, compound concentration 1 uM, replicate 1
[10] = 48 h, 1 µM, compound concentration 1 uM, replicate 2
[11] = 48 h, 10 µM, compound concentration 10 uM, replicate 1
[12] = 48 h, 10 µM, compound concentration 10 uM, replicate 2

COc1ccc2c(c1OCc1ccccc1)C[C@@H](C(=O)O)N(C(=O)C(c1ccccc1)c1ccccc1)C2 [OLODANRIGAN]
Population Apoptotic (%) [1]: 46%
Population Fragmented Nuclei (%) [1]: 17%
Population Healthy Nuclei (%) [1]: 63%
Population Hoechst High Intensity Objects (%) [1]: 7%
Population Membrane Permeable-Phenotype (%) [1]: 1%
Population Mitochondria Different-Phenotype (%) [1]: 2%
Population Mitotic Cells (%) [1]: 53%
Population Normal (%) [1]: 92%
Population Pyknosed Nuclei (%) [1]: 19%
Population Tubulin-Different-Phenotype (%) [1]: 29%
Total Cell Count [1]: 157
Population Apoptotic (%) [2]: 38%
Population Fragmented Nuclei (%) [2]: 21%
Population Healthy Nuclei (%) [2]: 50%
Population Hoechst High Intensity Objects (%) [2]: 1%
Population Membrane Permeable-Phenotype (%) [2]: 9%
Population Mitochondria Different-Phenotype (%) [2]: 5%
Population Mitotic Cells (%) [2]: 61%
Population Normal (%) [2]: 98%
Population Pyknosed Nuclei (%) [2]: 27%
Population Tubulin-Different-Phenotype (%) [2]: 57%
Total Cell Count [2]: 154
Population Apoptotic (%) [3]: 31%
Population Fragmented Nuclei (%) [3]: 11%
Population Healthy Nuclei (%) [3]: 65%
Population Hoechst High Intensity Objects (%) [3]: 0%
Population Membrane Permeable-Phenotype (%) [3]: 1%
Population Mitochondria Different-Phenotype (%) [3]: 7%
Population Mitotic Cells (%) [3]: 68%
Population Normal (%) [3]: 99%
Population Pyknosed Nuclei (%) [3]: 23%
Population Tubulin-Different-Phenotype (%) [3]: 28%
Total Cell Count [3]: 140
Population Apoptotic (%) [4]: 34%
Population Fragmented Nuclei (%) [4]: 18%
Population Healthy Nuclei (%) [4]: 54%
Population Hoechst High Intensity Objects (%) [4]: 5%
Population Membrane Permeable-Phenotype (%) [4]: 6%
Population Mitotic Cells (%) [4]: 65%
Population Normal (%) [4]: 94%
Population Pyknosed Nuclei (%) [4]: 26%
Population Tubulin-Different-Phenotype (%) [4]: 46%
Total Cell Count [4]: 162
Population Apoptotic (%) [5]: 65%
Population Fragmented Nuclei (%) [5]: 18%
Population Healthy Nuclei (%) [5]: 66%
Population Hoechst High Intensity Objects (%) [5]: 6%
Population Membrane Permeable-Phenotype (%) [5]: 0%
Population Mitochondria Different-Phenotype (%) [5]: 1%
Population Mitotic Cells (%) [5]: 34%
Population Normal (%) [5]: 93%
Population Pyknosed Nuclei (%) [5]: 15%
Population Tubulin-Different-Phenotype (%) [5]: 26%
Total Cell Count [5]: 159
Population Apoptotic (%) [6]: 38%
Population Fragmented Nuclei (%) [6]: 21%
Population Healthy Nuclei (%) [6]: 53%
Population Hoechst High Intensity Objects (%) [6]: 2%
Population Membrane Permeable-Phenotype (%) [6]: 9%
Population Mitochondria Different-Phenotype (%) [6]: 7%
Population Mitotic Cells (%) [6]: 61%
Population Normal (%) [6]: 97%
Population Pyknosed Nuclei (%) [6]: 25%
Population Tubulin-Different-Phenotype (%) [6]: 46%
Total Cell Count [6]: 146
Population Apoptotic (%) [7]: 53%
Population Fragmented Nuclei (%) [7]: 10%
Population Healthy Nuclei (%) [7]: 68%
Population Hoechst High Intensity Objects (%) [7]: 2%
Population Membrane Permeable-Phenotype (%) [7]: 1%
Population Mitochondria Different-Phenotype (%) [7]: 3%
Population Mitotic Cells (%) [7]: 46%
Population Normal (%) [7]: 97%
Population Pyknosed Nuclei (%) [7]: 21%
Population Tubulin-Different-Phenotype (%) [7]: 21%
Total Cell Count [7]: 136
Population Apoptotic (%) [8]: 58%
Population Fragmented Nuclei (%) [8]: 17%
Population Healthy Nuclei (%) [8]: 62%
Population Hoechst High Intensity Objects (%) [8]: 3%
Population Membrane Permeable-Phenotype (%) [8]: 4%
Population Mitochondria Different-Phenotype (%) [8]: 4%
Population Mitotic Cells (%) [8]: 41%
Population Normal (%) [8]: 96%
Population Pyknosed Nuclei (%) [8]: 19%
Population Tubulin-Different-Phenotype (%) [8]: 50%
Total Cell Count [8]: 153
Population Apoptotic (%) [9]: 42%
Population Fragmented Nuclei (%) [9]: 27%
Population Healthy Nuclei (%) [9]: 58%
Population Hoechst High Intensity Objects (%) [9]: 3%
Population Membrane Permeable-Phenotype (%) [9]: 0%
Population Mitochondria Different-Phenotype (%) [9]: 2%
Population Mitotic Cells (%) [9]: 57%
Population Normal (%) [9]: 96%
Population Pyknosed Nuclei (%) [9]: 14%
Population Tubulin-Different-Phenotype (%) [9]: 20%
Total Cell Count [9]: 154
Population Apoptotic (%) [10]: 41%
Population Fragmented Nuclei (%) [10]: 31%
Population Healthy Nuclei (%) [10]: 52%
Population Hoechst High Intensity Objects (%) [10]: 1%
Population Membrane Permeable-Phenotype (%) [10]: 1%
Population Mitochondria Different-Phenotype (%) [10]: 4%
Population Mitotic Cells (%) [10]: 58%
Population Normal (%) [10]: 98%
Population Pyknosed Nuclei (%) [10]: 15%
Population Tubulin-Different-Phenotype (%) [10]: 40%
Total Cell Count [10]: 156
Population Apoptotic (%) [11]: 57%
Population Fragmented Nuclei (%) [11]: 15%
Population Healthy Nuclei (%) [11]: 69%
Population Hoechst High Intensity Objects (%) [11]: 5%
Population Membrane Permeable-Phenotype (%) [11]: 1%
Population Mitochondria Different-Phenotype (%) [11]: 5%
Population Mitotic Cells (%) [11]: 42%
Population Normal (%) [11]: 94%
Population Pyknosed Nuclei (%) [11]: 15%
Population Tubulin-Different-Phenotype (%) [11]: 27%
Total Cell Count [11]: 146
Population Apoptotic (%) [12]: 61%
Population Fragmented Nuclei (%) [12]: 29%
Population Healthy Nuclei (%) [12]: 58%
Population Hoechst High Intensity Objects (%) [12]: 7%
Population Membrane Permeable-Phenotype (%) [12]: 3%
Population Mitotic Cells (%) [12]: 38%
Population Normal (%) [12]: 92%
Population Pyknosed Nuclei (%) [12]: 12%
Population Tubulin-Different-Phenotype (%) [12]: 45%
Total Cell Count [12]: 163

Cc1cc(NC(=O)NCCN2CCC(O)(Cc3ccccc3)CC2)c2ccccc2n1 [PALOSURAN]
Population Apoptotic (%) [1]: 37%
Population Fragmented Nuclei (%) [1]: 10%
Population Healthy Nuclei (%) [1]: 77%
Population Hoechst High Intensity Objects (%) [1]: 2%
Population Membrane Permeable-Phenotype (%) [1]: 3%
Population Mitochondria Different-Phenotype (%) [1]: 1%
Population Mitotic Cells (%) [1]: 62%
Population Normal (%) [1]: 97%
Population Pyknosed Nuclei (%) [1]: 12%
Population Tubulin-Different-Phenotype (%) [1]: 19%
Total Cell Count [1]: 133
Population Apoptotic (%) [2]: 40%
Population Fragmented Nuclei (%) [2]: 26%
Population Healthy Nuclei (%) [2]: 44%
Population Hoechst High Intensity Objects (%) [2]: 9%
Population Membrane Permeable-Phenotype (%) [2]: 1%
Population Mitochondria Different-Phenotype (%) [2]: 13%
Population Mitotic Cells (%) [2]: 59%
Population Normal (%) [2]: 90%
Population Pyknosed Nuclei (%) [2]: 28%
Population Tubulin-Different-Phenotype (%) [2]: 46%
Total Cell Count [2]: 143
Population Apoptotic (%) [3]: 40%
Population Fragmented Nuclei (%) [3]: 14%
Population Healthy Nuclei (%) [3]: 69%
Population Hoechst High Intensity Objects (%) [3]: 1%
Population Membrane Permeable-Phenotype (%) [3]: 0%
Population Mitochondria Different-Phenotype (%) [3]: 13%
Population Mitotic Cells (%) [3]: 59%
Population Normal (%) [3]: 98%
Population Pyknosed Nuclei (%) [3]: 15%
Population Tubulin-Different-Phenotype (%) [3]: 37%
Total Cell Count [3]: 178
Population Apoptotic (%) [4]: 41%
Population Fragmented Nuclei (%) [4]: 28%
Population Healthy Nuclei (%) [4]: 49%
Population Hoechst High Intensity Objects (%) [4]: 6%
Population Membrane Permeable-Phenotype (%) [4]: 3%
Population Mitochondria Different-Phenotype (%) [4]: 3%
Population Mitotic Cells (%) [4]: 58%
Population Normal (%) [4]: 93%
Population Pyknosed Nuclei (%) [4]: 22%
Population Tubulin-Different-Phenotype (%) [4]: 51%
Total Cell Count [4]: 113
Population Apoptotic (%) [5]: 53%
Population Fragmented Nuclei (%) [5]: 15%
Population Healthy Nuclei (%) [5]: 73%
Population Hoechst High Intensity Objects (%) [5]: 2%
Population Membrane Permeable-Phenotype (%) [5]: 1%
Population Mitochondria Different-Phenotype (%) [5]: 0%
Population Mitotic Cells (%) [5]: 46%
Population Normal (%) [5]: 97%
Population Pyknosed Nuclei (%) [5]: 10%
Population Tubulin-Different-Phenotype (%) [5]: 17%
Total Cell Count [5]: 129
Population Apoptotic (%) [6]: 40%
Population Fragmented Nuclei (%) [6]: 27%
Population Healthy Nuclei (%) [6]: 50%
Population Hoechst High Intensity Objects (%) [6]: 6%
Population Membrane Permeable-Phenotype (%) [6]: 14%
Population Mitochondria Different-Phenotype (%) [6]: 21%
Population Mitotic Cells (%) [6]: 60%
Population Normal (%) [6]: 93%
Population Pyknosed Nuclei (%) [6]: 22%
Population Tubulin-Different-Phenotype (%) [6]: 62%
Total Cell Count [6]: 119
Population Apoptotic (%) [7]: 42%
Population Fragmented Nuclei (%) [7]: 14%
Population Healthy Nuclei (%) [7]: 77%
Population Hoechst High Intensity Objects (%) [7]: 1%
Population Membrane Permeable-Phenotype (%) [7]: 0%
Population Mitochondria Different-Phenotype (%) [7]: 8%
Population Mitotic Cells (%) [7]: 57%
Population Normal (%) [7]: 98%
Population Pyknosed Nuclei (%) [7]: 8%
Population Tubulin-Different-Phenotype (%) [7]: 37%
Total Cell Count [7]: 178
Population Apoptotic (%) [8]: 60%
Population Fragmented Nuclei (%) [8]: 30%
Population Healthy Nuclei (%) [8]: 47%
Population Hoechst High Intensity Objects (%) [8]: 3%
Population Membrane Permeable-Phenotype (%) [8]: 3%
Population Mitochondria Different-Phenotype (%) [8]: 1%
Population Mitotic Cells (%) [8]: 40%
Population Normal (%) [8]: 96%
Population Pyknosed Nuclei (%) [8]: 22%
Population Tubulin-Different-Phenotype (%) [8]: 48%
Total Cell Count [8]: 117
Population Apoptotic (%) [9]: 50%
Population Fragmented Nuclei (%) [9]: 16%
Population Healthy Nuclei (%) [9]: 72%
Population Hoechst High Intensity Objects (%) [9]: 3%
Population Membrane Permeable-Phenotype (%) [9]: 0%
Population Mitochondria Different-Phenotype (%) [9]: 2%
Population Mitotic Cells (%) [9]: 50%
Population Normal (%) [9]: 96%
Population Pyknosed Nuclei (%) [9]: 11%
Population Tubulin-Different-Phenotype (%) [9]: 15%
Total Cell Count [9]: 126
Population Apoptotic (%) [10]: 61%
Population Fragmented Nuclei (%) [10]: 42%
Population Healthy Nuclei (%) [10]: 44%
Population Hoechst High Intensity Objects (%) [10]: 7%
Population Membrane Permeable-Phenotype (%) [10]: 14%
Population Mitochondria Different-Phenotype (%) [10]: 14%
Population Mitotic Cells (%) [10]: 38%
Population Normal (%) [10]: 92%
Population Pyknosed Nuclei (%) [10]: 13%
Population Tubulin-Different-Phenotype (%) [10]: 61%
Total Cell Count [10]: 149
Population Apoptotic (%) [11]: 55%
Population Fragmented Nuclei (%) [11]: 19%
Population Healthy Nuclei (%) [11]: 69%
Population Hoechst High Intensity Objects (%) [11]: 5%
Population Membrane Permeable-Phenotype (%) [11]: 0%
Population Mitochondria Different-Phenotype (%) [11]: 10%
Population Mitotic Cells (%) [11]: 44%
Population Normal (%) [11]: 94%
Population Pyknosed Nuclei (%) [11]: 10%
Population Tubulin-Different-Phenotype (%) [11]: 36%
Total Cell Count [11]: 186
Population Apoptotic (%) [12]: 61%
Population Fragmented Nuclei (%) [12]: 38%
Population Healthy Nuclei (%) [12]: 44%
Population Hoechst High Intensity Objects (%) [12]: 2%
Population Membrane Permeable-Phenotype (%) [12]: 2%
Population Mitochondria Different-Phenotype (%) [12]: 6%
Population Mitotic Cells (%) [12]: 38%
Population Normal (%) [12]: 97%
Population Pyknosed Nuclei (%) [12]: 16%
Population Tubulin-Different-Phenotype (%) [12]: 61%
Total Cell Count [12]: 112
